Key:
[1] = target: Sodium-dependent dopamine transporter (Rattus norvegicus, UniProt P23977); assay: Inhibitory activity against dopamine transporter (DAT) labeled with [3H]WIN-35428 in rat brain striatal membrane.; assay type: cell membranes
[2] = target: Sodium-dependent serotonin transporter (Rattus norvegicus, UniProt P31652); assay: Inhibitory activity against serotonin transporter (SERT) labeled with [3H]-citalopram in rat brain striatal membrane.; assay type: cell membranes
[3] = tested on: Monoamine transporters; serotonin & dopamine; assay: Ratio between the IC50 values of SERT and DAT; assay type: protein assay
Summary of the method: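 Selectivity ratio: SERT IC50 ([3H]citalopram) divided by DAT IC50 ([3H]WIN 35,428). Both IC50s come from binding in male Sprague–Dawley rat striatal membranes under identical conditions, each by nonlinear curve fitting of at least five concentrations, three independent experiments in triplicate.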

Sodium-dependent dopamine transporter, sequence (P23977 whole entry): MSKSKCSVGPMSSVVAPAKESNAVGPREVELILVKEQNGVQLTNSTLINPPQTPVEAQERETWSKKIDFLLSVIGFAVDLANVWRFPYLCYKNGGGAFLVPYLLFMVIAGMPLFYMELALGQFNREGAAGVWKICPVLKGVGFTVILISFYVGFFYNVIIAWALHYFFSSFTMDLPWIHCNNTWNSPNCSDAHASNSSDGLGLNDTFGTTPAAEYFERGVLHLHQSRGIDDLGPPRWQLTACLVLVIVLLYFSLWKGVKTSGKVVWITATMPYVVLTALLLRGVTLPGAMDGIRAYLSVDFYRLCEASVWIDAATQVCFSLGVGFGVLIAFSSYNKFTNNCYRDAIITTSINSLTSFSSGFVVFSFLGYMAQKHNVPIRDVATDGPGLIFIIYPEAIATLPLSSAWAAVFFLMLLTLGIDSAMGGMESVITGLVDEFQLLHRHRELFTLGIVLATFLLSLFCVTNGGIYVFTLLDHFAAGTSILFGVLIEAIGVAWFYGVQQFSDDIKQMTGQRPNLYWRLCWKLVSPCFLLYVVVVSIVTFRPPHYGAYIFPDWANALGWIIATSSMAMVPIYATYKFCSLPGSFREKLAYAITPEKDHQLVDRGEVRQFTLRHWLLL
Sodium-dependent serotonin transporter, sequence (P31652 whole entry): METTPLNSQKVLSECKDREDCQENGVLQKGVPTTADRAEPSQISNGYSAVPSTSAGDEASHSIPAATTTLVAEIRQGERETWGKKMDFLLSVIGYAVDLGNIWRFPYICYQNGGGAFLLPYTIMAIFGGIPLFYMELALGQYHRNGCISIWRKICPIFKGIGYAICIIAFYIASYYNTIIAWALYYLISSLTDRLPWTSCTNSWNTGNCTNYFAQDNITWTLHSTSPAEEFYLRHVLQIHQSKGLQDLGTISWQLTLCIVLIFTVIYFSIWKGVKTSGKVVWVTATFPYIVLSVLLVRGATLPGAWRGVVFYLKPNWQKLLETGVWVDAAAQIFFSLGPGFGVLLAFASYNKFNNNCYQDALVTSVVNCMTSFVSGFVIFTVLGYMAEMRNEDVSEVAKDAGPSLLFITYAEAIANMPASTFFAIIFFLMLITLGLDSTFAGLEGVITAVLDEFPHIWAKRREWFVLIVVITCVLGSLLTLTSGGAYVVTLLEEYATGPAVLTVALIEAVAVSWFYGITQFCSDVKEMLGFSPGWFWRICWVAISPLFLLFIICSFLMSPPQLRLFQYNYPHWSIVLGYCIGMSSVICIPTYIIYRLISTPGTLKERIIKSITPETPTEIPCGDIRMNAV

Row | Compound | IC50 [1] | IC50 [2] | Ratio [3]
1 | Fc1ccc(C(OCCC2CCN(CC=Cc3ccccc3)CC2)c2ccc(F)cc2)cc1 | 0.0414 µM | 0.271 µM | 6.5
2 | Fc1ccc(CCCN2CCC(CCOC(c3ccccc3)c3ccccc3)CC2)cc1 | 0.0066 µM | 0.223 µM | 33.8
3 | Fc1ccc(C=CCN2CCC(CCOC(c3ccc(F)cc3)c3ccc(F)cc3)CC2)cc1 | 0.0151 µM | 0.0758 µM | 5
4 | Fc1ccc(C=CCN2CCC(CCOC(c3ccccc3)c3ccccc3)CC2)cc1 | 0.0108 µM | 0.205 µM | 19
5 | c1ccc(C(OCCC2CCN(CCCc3cccnc3)CC2)c2ccccc2)cc1 | 0.0299 µM | 0.194 µM | 6.5
6 | C(=Cc1ccccc1)CN1CCC(CCOC(c2ccccc2)c2ccccc2)CC1 | 0.0101 µM | 0.232 µM | 22.9
7 | C(=Cc1cccs1)CN1CCC(CCOC(c2ccccc2)c2ccccc2)CC1 | 0.0098 µM | 0.291 µM | 29.6
8 | Fc1ccc(C(OCCC2CCN(CCCc3ccccc3)CC2)c2cccs2)cc1 (configuration not stated) | 0.0117 µM | 0.0857 µM | 7.3
9 | c1ccc(CCCN2CCC(CCOC(c3ccccc3)c3cccs3)CC2)cc1 (configuration not stated) | 0.006 µM | 0.18 µM | 30

— ChEMBL document CHEMBL1131564, “Potent and selective ligands for the dopamine transporter (DAT): structure-activity relationship studies of novel 4-[2-(diphenylmethoxy)ethyl]-1-(3-phenylpropyl)piperidine analogues” (J Med Chem, 1998)
